Results taken from ChEMBL document CHEMBL2380285, “Quinolin-4(1H)-imines are potent antiplasmodial drugs targeting the liver stage of malaria” (J Med Chem, 2013).
Calls of active or inactive are those of the source. The rule behind the calls is not given here.

Tests used:
[1] = tested on: Plasmodium berghei; assay: Antiplasmodial activity against liver stage Plasmodium berghei infected in human HuH7 cells co-expressing GFP-Luccon treated for 1 hr prior to infection followed by 24 hrs after compound washout measured after 48 hrs post-infection by Alamar Blue assay; type: functional, organism-based; conditions: Huh-7
Method in brief: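 Huh-7 hepatoma cells infected with P. berghei were exposed to a rising series of inhibitor concentrations, with 10 μM the highest tested. IC50 was read from sigmoidal concentration–response curves.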

[2] = Inhibition of Cytochrome b-c1 complex in Plasmodium falciparum 3D7A mitochondria assessed as antimycin-sensitive decylubiquinol-cytochrome c oxidoreductase level
[3] = target: T1, Dihydroorotate dehydrogenase (fumarate) (Saccharomyces cerevisiae S288c) (UniProt P28272); assay: Inhibition of Saccharomyces cerevisiae DHODH expressed in Plasmodium falciparum Dd2 by [3H]-hypoxanthine incorporation assay
T1 sequence (whole entry): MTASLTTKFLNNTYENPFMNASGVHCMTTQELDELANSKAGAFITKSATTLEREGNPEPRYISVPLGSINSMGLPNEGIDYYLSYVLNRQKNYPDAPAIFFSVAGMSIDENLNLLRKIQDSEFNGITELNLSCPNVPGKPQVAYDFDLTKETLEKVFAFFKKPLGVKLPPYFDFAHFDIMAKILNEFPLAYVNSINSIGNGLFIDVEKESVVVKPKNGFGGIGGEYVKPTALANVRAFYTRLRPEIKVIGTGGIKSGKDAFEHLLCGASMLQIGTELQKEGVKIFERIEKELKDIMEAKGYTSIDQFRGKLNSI

[4] = tested on: Plasmodium falciparum; assay: Inhibition of Plasmodium falciparum thioredoxin reductase using DTNB as substrate up to 50 uM after 1 hr by colorimetric assay
[5] = target: T1, Dihydroorotate dehydrogenase (fumarate) (Saccharomyces cerevisiae S288c); assay: Inhibition of Saccharomyces cerevisiae DHODH expressed in Plasmodium falciparum Dd2 by [3H]-hypoxanthine incorporation assay in presence of proguanil
[6] = Inhibition of heme crystallization to hemozoin; type: functional
[7] = Binding affinity to hematin (unknown origin) by UV-visible titration analysis
[8] = tested on: Plasmodium berghei; assay: Ratio of primaquine IC50 to compound IC50 for liver stage Plasmodium berghei infected in human HuH7 cells; type: functional, Huh-7
[9] = tested on: Plasmodium falciparum; assay: Antiplasmodial activity against ring stage Plasmodium falciparum W2 infected in human RBC after 48 hrs by FACS analysis; type: functional, organism-based; conditions: W2, 48 h
[10] = Selectivity index, ratio of CC50 for human HepG2 cells to IC50 for liver stage Plasmodium berghei; type: functional
[11] = Cytotoxicity against human HepG2 cells after 48 hrs by Alamar Blue assay; type: cell-based
[12] = tested on: Plasmodium falciparum; assay: Inhibition of Plasmodium falciparum Enoyl-ACP reductase using Crotonoyl-CoA as substrate up to 50 uM after 20 mins by fluorescence assay
[13] = Half life in rat liver microsomes at 1 uM after 24 hrs by LC-MS/MS analysis

Structure (SMILES) | IC50 [1] [µM] | IC50 [6] [µM] | logKA [7] | IC50 [9] [µM] | Ratio CC50/IC50 [10] | CC50 at 48 h [11] [µM] | also measured
O=C1C(O)=C([C@H]2CC[C@H](c3ccc(Cl)cc3)CC2)C(=O)c2ccccc21 [ATOVAQUONE] | 0.000376 |  |  |  |  |  | IC50 [2]: 0.0003 µM
CCn1cc/c(=N\c2ccc(Oc3cccc(OC(F)(F)F)c3)cc2)c2ccc(Cl)cc21 | 0.081 | 15.4 | 5.1 | 1.18 | 63.7 | 5.16 | inhibition [3]: inactive; inhibition [4]: inactive; inhibition [5]: inactive; Ratio IC50 [8]: 94; IC50 [2]: 1.2 µM; inhibition [12]: inactive
CCn1cc/c(=N\c2ccc(Oc3ccc(Cl)cc3)cc2)c2ccc(Cl)cc21 | 0.087 | 16.2 | 5.1 | 1.09 | 30.9 | 2.69 | Ratio IC50 [8]: 94; half-life at 24 h, 1 µM ([13]; microsomes): 3.9 h
CCn1cc/c(=N\c2ccc(-c3ccccc3)cc2)c2ccc(C(F)(F)F)cc21 | 0.575 | 17 | 5.7 | 0.59 | 12.2 | 7.04 | inhibition [3]: inactive; inhibition [4]: inactive; inhibition [5]: inactive; half-life at 24 h, 1 µM ([13]; liver microsomes): 4.2 h; IC50 [2]: 28 µM; inhibition [12]: inactive
CCn1cc/c(=N\c2ccc(Oc3ccc(C(F)(F)F)cc3)cc2)c2ccc(Cl)cc21 | 0.234 |  |  | 1.26 |  | 3.2 | 
CCN(CC)CCCC(C)Nc1ccnc2cc(Cl)ccc12 (stereo unspecified) [CHLOROQUINE] |  | 6.6 |  |  |  |  | 
CCOC(=O)c1cn(C)c2ccc(F)cc2/c1=N/c1ccc(-c2ccccc2)cc1 | > 10 |  |  | 5.88 |  |  | 
CCn1cc/c(=N\c2ccc(Cc3ccccc3)cc2)c2ccc(Cl)cc21 | 0.589 |  | 5 | 1.69 | 4.91 | 2.89 | 
Cn1cc/c(=N\c2ccc(Oc3ccc(C(F)(F)F)cc3)cc2)c2ccc(Cl)cc21 | 0.229 |  | 4.9 | 1.08 | 13.4 | 3.08 | half-life at 24 h, 1 µM ([13]; liver microsomes): 4.1 h
CCn1cc/c(=N\c2ccc(Oc3ccc(OC(F)(F)F)cc3)cc2)c2ccc(Cl)cc21 | 0.145 | 13.5 | 4.9 | 0.96 | 24.3 | 3.53 | 
CCn1cc/c(=N\c2ccc(Oc3cccc(OC(F)(F)F)c3)cc2)c2ccc(C(F)(F)F)cc21 | 0.537 |  | 3.9 | 1.56 | 24 | 12.9 | half-life at 24 h, 1 µM ([13]; microsomes): 8.5 h
CCn1cc/c(=N\c2cccc(CCc3ccc(OC(F)(F)F)cc3)c2)c2ccc(C(F)(F)F)cc21 | 0.235 |  | 4.9 | 1.67 | 25.9 | 6.09 | 
O=C(CC1NCCCC1O)Cn1cnc2cc(Br)c(Cl)cc2c1=O (stereo unspecified) [HALOFUGINONE] | 0.017 |  |  |  |  |  | 
CCn1cc/c(=N\c2cccc(CCc3ccc(Cl)cc3)c2)c(Cl)c1 | 0.407 |  |  |  |  |  | 
CCn1cc/c(=N\c2ccc(-c3ccccc3)cc2)c2ccc(Cl)cc21 | 0.2 | 18.9 | 5.6 | 0.54 | 23.6 | 4.61 | half-life at 24 h, 1 µM ([13]; liver microsomes): 4 h
Cc1nc(C)c(Cl)c(O)c1Cl [CLOPIDOL] | 1.46 |  | 4.7 |  |  |  | 
CCOC(=O)c1cn(CC)c2ccc(F)cc2/c1=N/c1ccc(-c2ccccc2)cc1 | > 10 |  |  | 5.32 |  |  | 
CCn1cc/c(=N\c2ccc(Oc3ccccc3)cc2)c2ccc(Cl)cc21 | 0.214 |  | 5.4 | 0.89 | 24.9 | 5.33 | 
CCn1cc/c(=N\c2cccc(CCc3ccc(OC(F)(F)F)cc3)c2)c2ccc(Cl)cc21 | 0.227 |  | 5.2 | 3.11 | 17.4 | 3.94 | 
